Measurements from ChEMBL document CHEMBL1949556, “Design and synthesis of boronic acid inhibitors of endothelial lipase” (Bioorg Med Chem Lett, 2012).

Assays:
[1] = target: T1, Endothelial lipase (Homo sapiens, UniProt Q9Y5X9); experiment: Inhibition of human endothelial lipase expressed using recombinant adenovirus using glycerol-tri[9,10(n)-3H]oleate after 1 hr by vesicle assay
T1 sequence (Q9Y5X9 whole entry): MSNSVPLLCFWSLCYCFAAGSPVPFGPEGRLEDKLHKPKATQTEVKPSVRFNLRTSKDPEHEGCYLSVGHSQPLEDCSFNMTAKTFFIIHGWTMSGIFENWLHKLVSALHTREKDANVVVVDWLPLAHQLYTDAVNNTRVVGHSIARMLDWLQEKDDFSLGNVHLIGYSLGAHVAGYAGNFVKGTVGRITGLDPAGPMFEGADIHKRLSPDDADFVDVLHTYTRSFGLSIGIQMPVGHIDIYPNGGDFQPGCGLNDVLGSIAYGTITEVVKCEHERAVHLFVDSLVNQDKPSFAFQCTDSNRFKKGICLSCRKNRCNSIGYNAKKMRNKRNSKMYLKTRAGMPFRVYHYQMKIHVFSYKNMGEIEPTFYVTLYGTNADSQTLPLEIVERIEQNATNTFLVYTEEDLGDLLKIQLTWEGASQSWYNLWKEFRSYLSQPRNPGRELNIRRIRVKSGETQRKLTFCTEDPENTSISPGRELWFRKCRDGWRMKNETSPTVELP
Outline: (§1)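 Vesicle (interfacial catalysis) substrate system; IC50 taken as mean of two independent experiments, each run in duplicate.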

[2] = target: T2, Lipoprotein lipase (Homo sapiens, UniProt P06858); experiment: Inhibition of human lipoprotein lipase expressed using recombinant adenovirus using glycerol-tri[9,10(n)-3H]oleate after 1 hr by vesicle assay; outline: as §1
T2 sequence (P06858 whole entry): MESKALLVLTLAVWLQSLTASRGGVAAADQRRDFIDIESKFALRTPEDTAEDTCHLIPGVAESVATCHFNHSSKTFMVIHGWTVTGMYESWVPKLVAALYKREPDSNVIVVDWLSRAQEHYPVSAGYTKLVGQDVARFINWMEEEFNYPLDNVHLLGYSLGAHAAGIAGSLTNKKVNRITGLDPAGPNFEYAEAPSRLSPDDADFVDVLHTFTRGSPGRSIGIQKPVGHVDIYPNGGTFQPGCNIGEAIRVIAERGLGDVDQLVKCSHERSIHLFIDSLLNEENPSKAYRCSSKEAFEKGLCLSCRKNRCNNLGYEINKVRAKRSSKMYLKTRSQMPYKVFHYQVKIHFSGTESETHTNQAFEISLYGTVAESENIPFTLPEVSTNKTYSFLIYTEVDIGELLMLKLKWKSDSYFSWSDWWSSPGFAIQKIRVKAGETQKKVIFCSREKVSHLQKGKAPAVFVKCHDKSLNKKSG

[3] = species on record: Homo sapiens; experiment: Selectivity ratio of IC50 for human lipoprotein lipase to IC50 for human endothelial lipase by vesicle assay
Outline: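 Ratio of lipoprotein lipase IC50 to endothelial lipase IC50, both from vesicle assays; unitless.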

[4] = target: T1, Endothelial lipase; experiment: Inhibition of human endothelial lipase overexpressed in HUVEC cells using bis-BD-PC and mono-BD-TG as substrate incubated for 10 mins prior to substrate addition by micelle assay; type: cell-based
Outline: (§2)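 Detergent micelle system, which removes interfacial catalysis and gives direct access to the active site; IC50 taken as mean of two independent experiments, each run in duplicate.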

[5] = target: T2, Lipoprotein lipase; experiment: Inhibition of human lipoprotein lipase expressed in HEK293 cells using bis-BD-PC and mono-BD-TG as substrate incubated for 10 mins prior to substrate addition by micelle assay; outline: as §2
[6] = species on record: Homo sapiens; experiment: Selectivity ratio of IC50 for human lipoprotein lipase by micelle assay to IC50 for human endothelial lipase by micelle assay
Outline: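 Ratio of lipoprotein lipase IC50 to endothelial lipase IC50, both from micelle assays; unitless.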

[7] = target: T3, Endothelial lipase (Homo sapiens) (UniProt Q9Y5X9); experiment: Inhibition of human endothelial lipase expressed using recombinant adenovirus using glycerol-tri[9,10(n)-3H]oleate at 50 uM after 1 hr by vesicle assay
T3 sequence (whole entry): T1 sequence (Q9Y5X9 whole entry)
Outline: (§3)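 Vesicle-based substrate system with the test agent at a single 50 μM concentration; percent inhibition of lipase activity reported.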

[8] = target: T4, Lipoprotein lipase (Homo sapiens) (UniProt P06858); experiment: Inhibition of human lipoprotein lipase expressed using recombinant adenovirus using glycerol-tri[9,10(n)-3H]oleate at 50 uM after 1 hr by vesicle assay; outline: as §3
T4 sequence (whole entry): T2 sequence (P06858 whole entry)

SMILES | IC50 [1] [nM] | IC50 [2] [µM] | Ratio IC50 [3] | IC50 [4] [nM] | IC50 [5] [µM] | Ratio IC50 [6] | inhibition [7] [%] | inhibition [8] [%]
CCCCCCCCCCCc1ccc(B(O)O)cc1 | 2000 | 50 | 25 | 200 | 1.5 | 7.5 |  | 
CCCCCCCc1ccc(B2OC(C)(C)C(C)(C)O2)cc1 | 3500 | 55 | 16 | 1100 | 19 | 17 |  | 
CCCCCc1cccc(B(O)O)c1 | 12800 | 50 | 4 | 22000 | 85 | 3.8 |  | 
CCCCCCCCCCCCCCCC(=O)CCl |  |  |  |  |  |  | 10 | -10
CCCCCCCCCCCCCCCC(=O)C=[N+]=[N-] |  |  |  |  |  |  |  | 20
CC1(C)OB(c2ccc(-c3ccsc3)cc2)OC1(C)C | 1300 | 13 | 10 | 3100 | 36 | 12 |  | 
CC1(C)OB(c2ccc(-c3cccs3)cc2)OC1(C)C | 1900 | 7 | 3.7 | 1600 | 40 | 25 |  | 
Cc1ccc(B(O)O)cc1 [TOLYL BORONIC ACID] |  | 9 | 0.5 | 22000 | 25 | 1.1 |  | 
CCCCCCCCCc1ccc(B(O)O)cc1 | 1000 | 42 | 42 | 100 | 1.4 | 14 |  | 
CCCc1ccc(B2OC(C)(C)C(C)(C)O2)cc1 | 5000 | 25 | 5 | 6000 | 25 | 4.1 |  | 
CCc1ccc(B(O)O)cc1 |  | 9 | 0.3 | 19000 | 20 | 1 |  | 
CCCCCCCCCc1ccccc1B(O)O | 50000 | > 50 |  | 11000 | > 500 | > 50 |  | 
CCCCCCCCCCCc1ccc(B2OC(C)(C)C(C)(C)O2)cc1 | 4500 | > 50 |  | 1400 | 15 | 11 |  | 
CCCCCCCCCCCCCCCC=O |  |  |  |  |  |  | 7 | -1
CCCCCCCCCc1ccc(B2OC(C)(C)C(C)(C)O2)cc1 | 2500 | 50 | 20 | 1000 | 15 | 15 |  | 
CCCCCCCCCc1cccc(B(O)O)c1 | 2800 | > 50 | > 20 | 5000 | 95 | 19 |  | 
CC1(C)OB(c2ccc(-c3ccccc3)cc2)OC1(C)C | 1000 | 4.4 | 4.4 | 1000 | 12 | 12 |  | 
CC1(C)OB(c2ccc(-c3ccc(F)cc3)cc2)OC1(C)C | 1600 | 55 | 34 | 1100 | 33 | 30 |  | 
CCCCCc1cccc(B2OC(C)(C)C(C)(C)O2)c1 | 4200 | 45 | 11 | 35000 | 100 | 2.8 |  | 
CC1(C)OB(c2ccc(-c3ccco3)cc2)OC1(C)C | 1900 | 9.6 | 5 | 1300 | 35 | 27 |  | 
CCCCCc1ccc(B(O)O)cc1 | 1000 | 15 | 15 | 470 | 3.8 | 8 |  | 
CC1(C)OB(c2ccc(-c3ccoc3)cc2)OC1(C)C | 2800 | 15 | 5.4 | 2900 | 33 | 11 |  | 
CCCCCCCCCCCCCCCC(=O)C(F)(F)F |  |  |  |  |  |  | 56 | 14
CCCCCc1ccc(B2OC(C)(C)C(C)(C)O2)cc1 | 2600 | 50 | 19 | 1100 | 21 | 19 |  | 
CCCCCCCc1ccc(B(O)O)cc1 | 1700 | 30 | 18 | 320 | 9 | 28 |  | 
CCCCCCCCCCCCCCCB(O)O |  |  |  |  |  |  | 90 | 63
CCCc1ccc(B(O)O)cc1 | 2000 | 8 | 4 | 4000 | 12.5 | 3.1 |  | 
CC1(C)OB(c2ccc(-c3ccc4ccccc4c3)cc2)OC1(C)C | 2000 | 22 | 11 | 1700 | 15 | 8.8 |  | 
CCCCCCCCCCCCCCCC#N |  |  |  |  |  |  | 4 | 14
